Experiments:
[1] = biological target: T1, ATP-dependent translocase ABCB1 (Homo sapiens, UniProt P08183); test: Inhibition of human MDR1 expressed in mouse NIH/3T3 cells assessed as inhibition of daunomycin efflux incubated for 30 mins by flow cytometry; format: cell-based, NIH3T3
In short: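 Ki for DNM efflux. MDR1-G185 NIH-3T3 cells were incubated 30 min at 37 °C with DNM (2 μM) and varying compound concentrations, then read by flow cytometry. Fluorescence was converted to % P-gp inhibition, normalized to cells treated with 5 mM sodium orthovanadate (100%). Ki was fitted from I = (Imax × S)/(Ki + S). Mean ± SD of three independent experiments in triplicate.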

[2] = Intrinsic cytotoxicity against mouse NIH/3T3 cells transfected with human MDR1 by MTT assay; format: ADME, cell-based, NIH3T3
In short: (§1)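 Intrinsic cytotoxicity was measured by MTT in parental NIH-3T3 and MDR1-G185 cells. CC50 came from a four-parameter logistic fit. The top tested concentration was 60 μM, limited by DMSO toxicity, and growth at 60 μM is given as % of untreated control. Mean ± SD of three independent experiments in duplicate.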

[3] = Intrinsic cytotoxicity against mouse NIH/3T3 cells by MTT assay; format: cell-based, NIH3T3; in short: as §1
[4] = Intrinsic cytotoxicity against mouse NIH/3T3 cells assessed as cell growth at 60 uM by MTT assay; format: cell-based, NIH3T3; details: read-out: Activity; in short: as §1
[5] = biological target: T1, ATP-dependent translocase ABCB1; test: Inhibition of human MDR1 expressed in mouse NIH/3T3 cells assessed as reduction in daunomycin IC50 at 1 uM by MTT assay; format: cell-based; details: nih3t3, 1 µM
In short: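 Parental NIH-3T3 and MDR1-G185 cells were grown in DMEM with 10% iFBS. They were exposed to increasing DNM or VLB (up to 500 ng/mL) with or without compound at fixed 1, 3 or 10 μM. Growth was read by MTT, and IC50 came from a four-parameter logistic fit. Mean ± SD of two independent experiments in triplicate.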

[6] = biological target: T1, ATP-dependent translocase ABCB1; test: Inhibition of human MDR1 expressed in mouse NIH/3T3 cells assessed as reduction in daunomycin IC50 at 3 uM by MTT assay; format: cell-based; details: nih3t3, 3 µM
In short: (§2)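 Parental NIH-3T3 and MDR1-G185 cells were grown in DMEM with 10% iFBS. They were exposed to increasing DNM or VLB (up to 500 ng/mL) with or without compound at fixed 1, 3 or 10 μM. Growth was read by MTT, and IC50 came from a four-parameter logistic fit. Reversal index = IC50 without compound / IC50 with compound in MDR1 cells. Mean ± SD of two independent experiments in triplicate.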

[7] = biological target: T1, ATP-dependent translocase ABCB1; test: Inhibition of human MDR1 expressed in mouse NIH/3T3 cells assessed as reduction in daunomycin IC50 at 10 uM by MTT assay; format: cell-based; details: nih3t3, 10 µM; in short: as §2
[8] = biological target: T1, ATP-dependent translocase ABCB1; test: Inhibition of human MDR1 expressed in mouse NIH/3T3 cells assessed as reduction in vinblastine IC50 at 1 uM by MTT assay; format: cell-based; details: nih3t3, 1 µM; in short: as §2
[9] = biological target: T1, ATP-dependent translocase ABCB1; test: Inhibition of human MDR1 expressed in mouse NIH/3T3 cells assessed as reduction in vinblastine IC50 at 3 uM by MTT assay; format: cell-based; details: nih3t3, 3 µM; in short: as §2
[10] = biological target: T1, ATP-dependent translocase ABCB1; test: Inhibition of human MDR1 expressed in mouse NIH/3T3 cells assessed as reduction in vinblastine IC50 at 10 uM by MTT assay; format: cell-based; details: nih3t3, 10 µM; in short: as §2
[11] = biological target: T1, ATP-dependent translocase ABCB1; test: Inhibition of human MDR1 expressed in mouse NIH/3T3 cells assessed as daunomycin retention at 10 uM incubated for 30 mins by flow cytometry; format: cell-based; parameters: scale not given: the % may be the effect or the level left; details: nih3t3, 0.5 h
In short: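 DNM retention by flow cytometry. MDR1-G185 NIH-3T3 cells in log phase were seeded 24 h before at 10^5 cells/well. They were incubated 30 min at 37 °C in DMEM + 10% iFBS with DNM (2 μM), with or without compound (10 μM). Cells were then washed twice in ice-cold PBS, trypsinized and read immediately for single-cell fluorescence.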

[12] = biological target: T1, ATP-dependent translocase ABCB1; test: Potency index, ratio of vinblastine reversal index to compound reversal index for human MDR1 expressed in mouse NIH/3T3 cells at 3 uM; format: cell-based; details: nih/3t3, 3 µM
[13] = biological target: T1, ATP-dependent translocase ABCB1; test: Potency index, ratio of daunomycin reversal index to compound reversal index for human MDR1 expressed in mouse NIH/3T3 cells at 1 uM; format: cell-based; details: nih/3t3, 1 µM
In short: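 Each RI comes from the MTT dose-response of DNM or VLB (up to 500 ng/mL), with or without modulator.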

[14] = Intrinsic cytotoxicity against mouse NIH/3T3 cells transfected with human MDR1 assessed as cell growth at 60 uM by MTT assay; format: ADME, cell-based, NIH3T3; details: read-out: Activity; in short: as §1

T1 sequence (P08183 whole entry): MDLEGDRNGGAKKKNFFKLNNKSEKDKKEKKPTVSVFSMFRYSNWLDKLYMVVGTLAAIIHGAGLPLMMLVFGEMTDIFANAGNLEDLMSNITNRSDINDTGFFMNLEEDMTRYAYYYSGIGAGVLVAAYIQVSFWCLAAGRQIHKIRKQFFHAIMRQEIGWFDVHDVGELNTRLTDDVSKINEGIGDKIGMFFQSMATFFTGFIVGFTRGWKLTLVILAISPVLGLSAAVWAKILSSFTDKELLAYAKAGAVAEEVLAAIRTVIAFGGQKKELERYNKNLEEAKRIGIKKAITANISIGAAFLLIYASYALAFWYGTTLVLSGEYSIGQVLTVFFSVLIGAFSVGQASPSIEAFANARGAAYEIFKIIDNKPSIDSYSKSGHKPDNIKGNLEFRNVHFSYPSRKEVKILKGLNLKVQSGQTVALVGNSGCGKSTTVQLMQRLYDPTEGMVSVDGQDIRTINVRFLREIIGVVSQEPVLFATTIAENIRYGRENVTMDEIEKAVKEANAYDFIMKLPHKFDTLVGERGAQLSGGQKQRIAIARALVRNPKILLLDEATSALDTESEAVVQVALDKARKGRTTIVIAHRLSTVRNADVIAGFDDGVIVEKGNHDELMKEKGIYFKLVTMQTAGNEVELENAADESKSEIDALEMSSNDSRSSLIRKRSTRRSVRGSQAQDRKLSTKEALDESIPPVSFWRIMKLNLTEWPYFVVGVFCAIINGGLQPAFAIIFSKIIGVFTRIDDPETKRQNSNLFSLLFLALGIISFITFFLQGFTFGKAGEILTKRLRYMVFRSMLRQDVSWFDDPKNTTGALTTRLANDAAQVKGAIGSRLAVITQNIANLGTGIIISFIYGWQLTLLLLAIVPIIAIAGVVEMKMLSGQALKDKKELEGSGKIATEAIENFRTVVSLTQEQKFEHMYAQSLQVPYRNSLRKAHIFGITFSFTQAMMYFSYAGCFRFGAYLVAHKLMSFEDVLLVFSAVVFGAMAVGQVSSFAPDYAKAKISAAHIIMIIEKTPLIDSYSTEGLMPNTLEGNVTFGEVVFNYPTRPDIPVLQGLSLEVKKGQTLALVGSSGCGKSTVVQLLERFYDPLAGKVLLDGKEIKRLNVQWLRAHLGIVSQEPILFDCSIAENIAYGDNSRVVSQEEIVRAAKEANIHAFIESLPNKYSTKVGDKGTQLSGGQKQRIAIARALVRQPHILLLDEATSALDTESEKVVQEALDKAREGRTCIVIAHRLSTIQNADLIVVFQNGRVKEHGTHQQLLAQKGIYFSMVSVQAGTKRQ

Row | Structure (SMILES) | Ki [1] | CC50 [2] | CC50 [3] | viability at 60 µM [4] | fold change (FC) [5] | fold change (FC) [6] | fold change (FC) [7] | fold change (FC) [8] | fold change (FC) [9] | fold change (FC) [10] | Activity [11] | Ratio [12] | Ratio [13] | viability at 60 µM [14]
1 | CC(=O)O[C@H]1CC[C@](C)(O)[C@]23OC(C)(C)[C@H]([C@H](OC(=O)/C=C/c4ccccc4)[C@H](OC(=O)c4ccccc4)[C@]12C)[C@H]3OS(C)(=O)=O | 600 nM | 31.7 µM | > 60 µM | 69.1% | 7 | 11.1 | 16.3 | 18.5 | 86.6 | 149.2 | 83% | 2 |  | 
2 | CC(=O)O[C@H]1CC[C@](C)(O)[C@]23OC(C)(C)[C@H]([C@H](OC(=O)/C=C/c4ccccc4)[C@H](OC(=O)c4ccccc4)[C@]12C)[C@H]3OC(=O)CCl | 1520 nM | 5.3 µM | 7.4 µM |  |  |  |  |  |  |  | 83% |  |  | 
3 | CC(=O)O[C@H]1CC[C@](C)(O)[C@]23OC(C)(C)[C@H]([C@H](OC(=O)/C=C/c4ccccc4)[C@H](OC(=O)c4ccccc4)[C@]12C)[C@H]3OC(C)=O | 290 nM | 18.3 µM | 26.3 µM |  |  |  |  |  |  |  | 83% |  |  | 
4 | CC(=O)O[C@H]1CC[C@](C)(OC(=O)CNCC(C)C)[C@]23OC(C)(C)[C@H]([C@H](OC(=O)/C=C/c4ccccc4)[C@H](OC(=O)c4ccccc4)[C@]12C)[C@H]3OC(C)=O | 630 nM | 34.6 µM | 37.3 µM |  | 10 | 15.1 | 22.2 | 20.6 | 49.1 | 82.9 |  |  | 3 | 
5 | CC(=O)O[C@H]1CC[C@](C)(OC(C)=O)[C@]23OC(C)(C)[C@H]([C@H](OC(=O)/C=C/c4ccccc4)[C@H](OC(=O)c4ccccc4)[C@]12C)[C@H]3OC(C)=O | 520 nM | 51.6 µM | > 60 µM | 68.1% | 6.9 | 10.3 | 15.2 | 21.2 | 58.2 | 91.7 | 85% | 2 |  | 
6 | CCC(=O)O[C@@H]1[C@H]2[C@H](OC(=O)/C=C/c3ccccc3)[C@H](OC(=O)c3ccccc3)[C@]3(C)[C@@H](OC(C)=O)CC[C@](C)(O)[C@@]13OC2(C)C | 540 nM | 24.9 µM | > 60 µM | 68.6% | 10.8 | 11.5 | 12.4 | 19.1 | 69 | 110.9 |  | 2 | 3 | 
7 | CC(=O)O[C@H]1CC[C@](C)(O)[C@]23OC(C)(C)[C@H]([C@H](OC(=O)/C=C/c4ccccc4)[C@H](OC(=O)c4ccccc4)[C@]12C)[C@H]3OC(=O)N(C)C | 1210 nM | 24 µM | 56.3 µM |  | 11.8 | 13.9 | 16.3 | 11.2 | 37.7 | 90.2 |  |  | 3 | 
8 | C=C1CC[C@H](OC(C)=O)[C@@]2(C)[C@@H](OC(=O)c3ccccc3)[C@@H](OC(=O)/C=C/c3ccccc3)[C@@H]3[C@@H](OS(C)(=O)=O)[C@]12OC3(C)C |  |  |  |  |  |  |  |  |  |  | 66% |  |  | 
9 | CC(=O)O[C@H]1CC[C@](C)(O)[C@]23OC(C)(C)[C@H]([C@H](OC(=O)/C=C/c4ccccc4)[C@H](OC(=O)c4ccccc4)[C@]12C)[C@H]3O | 280 nM | 25.5 µM | 26.1 µM |  | 5.6 | 9.1 | 15.1 | 23.7 | 30.3 | 86.6 | 83% |  |  | 
10 | C=C1CC[C@H](OC(C)=O)[C@@]2(C)[C@@H](OC(=O)c3ccccc3)[C@@H](OC(=O)/C=C/c3ccccc3)[C@@H]3[C@@H](O)[C@]12OC3(C)C |  |  |  |  |  |  |  |  |  |  | 66% |  |  | 
11 | C=C1CC[C@H](OC(C)=O)[C@@]2(C)[C@@H](OC(=O)c3ccccc3)[C@@H](OC(=O)/C=C/c3ccccc3)[C@@H]3[C@@H](OC(=O)CCl)[C@]12OC3(C)C |  |  |  |  |  |  |  |  |  |  | 66% |  |  | 
12 | CC(=O)O[C@H]1CC[C@](C)(O)[C@]23OC(C)(C)[C@H]([C@H](OC(=O)/C=C/c4ccccc4)[C@H](OC(=O)c4ccccc4)[C@]12C)[C@H]3OC(=O)c1ccccc1 | 500 nM | 30.6 µM | > 60 µM | 64.1% | 6.2 | 10.1 | 17.5 | 13.9 | 33.6 | 126.2 |  |  |  | 
13 | CC(=O)O[C@H]1CC[C@](C)(O)[C@]23OC(C)(C)[C@H]([C@H](OC(=O)/C=C/c4ccccc4)[C@H](OC(=O)c4ccccc4)[C@]12C)[C@H]3OC(=O)c1cccnc1 | 130 nM | 32.6 µM | > 60 µM | 67.7% | 11.8 | 14.7 | 16.1 | 17.4 | 56 | 113.5 |  | 2 | 3 | 
14 | COc1ccc(CCN(C)CCCC(C#N)(c2ccc(OC)c(OC)c2)C(C)C)cc1OC (stereo unspecified) |  | > 60 µM |  |  |  | 6.2 | 10.8 | 8.7 | 27.8 | 129.9 |  |  |  | 76.9%
15 | CC(=O)O[C@H]1CC[C@]2(C)O[C@@H]3[C@H]4[C@H](OC(=O)/C=C/c5ccccc5)[C@H](OC(=O)c5ccccc5)[C@@]1(C)[C@]32OC4(C)C | 500 nM | 27.9 µM | 29.4 µM |  | 5.9 | 8.7 | 15.6 | 15.2 | 75.8 | 125.2 |  | 2 |  | 
